In brackets after ≈: the same amount, converted by molar mass.
Key:
Cannabinoid receptor 2 [1] = target: T1, Cannabinoid receptor 2 (Homo sapiens, UniProt P34972); assay: Displacement of [3H]-CP-55940 from human CB2 receptor expressed in CHO cell membranes after 1 hr by beta-counting analysis
Homo sapiens = species: Homo sapiens; assay: Selectivity index, ratio of Ki for human CB1 receptor expressed in CHO cell membranes to Ki for human CB2 receptor expressed in CHO cell membranes; format: cell-based
Cannabinoid receptor 1 [2] = target: T2, Cannabinoid receptor 1 (Homo sapiens, UniProt P21554); assay: Displacement of [3H]-CP-55940 from human CB1 receptor expressed in CHO cell membranes after 1 hr by beta-counting analysis
Cannabinoid receptor 1 [3] = target: T2, Cannabinoid receptor 1; assay: Agonist activity at human CB1 receptor
Cannabinoid receptor 2 [4] = target: T1, Cannabinoid receptor 2; assay: Agonist activity at human CB2 receptor
Cannabinoid receptor 2 [5] = target: T1, Cannabinoid receptor 2; assay: Displacement of [3H]-CP-55940 from human CB2 receptor expressed in CHO cell membranes at 10 uM after 1 hr by beta-counting analysis
Outline: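 Competition binding to hCB2-CHO membranes (40 μg) with [3H]-CP-55,940 1 nM in Tris-HCl/MgCl2/EDTA/0.5% BSA buffer, pH 7.4, 1 h at 30°C. Final DMSO was below 0.1%. Filtration on GF/B, then β-count; HU-210 10 µM defined nonspecific binding. Compounds were first screened at 10 μM.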

[6] = Aqueous solubility of compound in stimulated intestinal fluid after 24 hrs by shake-flask method; format: physicochemical; settings: simulated intestinal fluid
Outline: (§1)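 Solubility was measured by shake-flask for 24 h at room temperature in PBS pH 7.4, simulated gastric fluid or simulated intestinal fluid.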

Mus musculus [7] = assay: Anti-inflammatory activity in C57BL6 mouse model of DSS-induced acute colitis assessed as body weight change at 10 mg/kg, ip measured on day 9 (reference value: 79.5 +/- 1.8%); format: functional
HT-29 = assay: Cytotoxicity against human HT-29 cells at 10 uM after 72 hrs by MTS assay relative to control; format: cell-based; settings: ht-29, 72 h
Outline: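 HT29 cells were grown in DMEM-Glutamax with 10% FBS at 37°C and 5% CO2. They were seeded at 3000 cells/well in triplicate and allowed 24 h. Compounds were added at 10 μM with DMSO below 0.1%, for 72 h. Read-out was the MTS colorimetric test, given as % proliferation inhibition from ≥4 experiments in duplicate.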

[8] = Aqueous solubility of compound in stimulated gastric fluid after 24 hrs by shake-flask method; format: physicochemical; settings: simulated gastric fluid; outline: as §1
[9] = Protein binding in human plasma assessed as drug recovery after 4 hrs by equilibrium dialysis method; format: ADME, cell-free; settings: read-out: Drug recovery
Outline: (§2)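 Human plasma protein binding was measured by equilibrium dialysis, 4 h at 37°C. Both % bound and % recovery were reported.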

Cannabinoid receptor 2 [10] = target: T1, Cannabinoid receptor 2; assay: Agonist activity at human CB2 receptor expressed in CHO cell membranes assessed as [35S]GTPgammaS binding after 1 hr by beta-counting analysis; format: functional
[11] = Half life in human liver microsomes at 0.1 mg/ml after 60 mins; format: ADME, Microsome
Outline: (§3)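 Incubation with human liver microsomes at 0.1 mg/mL, 37°C, sampled at 0 and 60 min. Outputs were % remaining at 60 min, half-life and intrinsic clearance in μL/min/mg.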

Mus musculus [12] = assay: Anti-inflammatory activity in C57BL6 mouse model of DSS-induced acute colitis assessed colon weight/size ratio at 10 mg/kg, ip measured on day 9 (reference value: 0.050 +/- 0.0014); format: functional
[13] = Efflux ratio of permeability in human Caco2 after 60 mins; format: ADME, cell-based; settings: Caco-2
Outline: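 Run by a contract lab. Compound incubated with the Caco-2 cell line at 37 °C, pH 6.5/7.4, sampled at 0 and 60 min. Apparent permeability measured A-B and B-A, and the efflux ratio taken as (B-A)/(A-B).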

Mus musculus [14] = assay: Anti-inflammatory activity in C57BL6 mouse model of DSS-induced acute colitis assessed Sod2 mRNA expression at 10 mg/kg, ip measured on day 9 (reference value: 2 +/- 0.4 a.u.); format: functional
Outline: (§4)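 Colons came from DSS-colitis C57BL6 mice dosed ip at 10 mg/kg daily in hydroxypropyl-β-cyclodextrin, or given vehicle. Total RNA was extracted and reverse-transcribed. Sod2 and iNos mRNA were measured by SYBR Green RT-qPCR against the PolR2A reference gene. Mean ± SEM, n = 10, Mann-Whitney U test.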

[15] = Protein binding in human plasma after 4 hrs by equilibrium dialysis method; format: ADME, cell-free; settings: read-out: PPB (converted); outline: as §2
[16] = Aqueous solubility of compound in pH 7.4 PBS after 24 hrs by shake-flask method; format: physicochemical; outline: as §1
Mus musculus [17] = assay: Anti-inflammatory activity in C57BL6 mouse model of DSS-induced acute colitis assessed iNos mRNA expression at 10 mg/kg, ip measured on day 9 (reference value: 1 +/- 0.2 a.u.); format: functional; outline: as §4
[18] = Permeability of the compound across basolateral side to apical side in human Caco2 after 60 mins; format: ADME, cell-based; settings: Caco-2, read-out: permeability
Outline: (§5)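 Caco-2 monolayers were dosed apical-to-basolateral and basolateral-to-apical, pH 6.5/7.4, at 37°C. Samples were taken at 0 and 60 min, and permeability reported in 10^-6 cm/s.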

Cannabinoid receptor 2 [19] = target: T1, Cannabinoid receptor 2; assay: Agonist activity at human CB2 receptor expressed in CHO cell membranes assessed as [35S]GTPgammaS binding after 1 hr by beta-counting analysis relative to control; format: functional
Outline: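 Membranes from hCB2-CHO cells, 40 μg protein, in 50 mM Tris-HCl, 3 mM MgCl2, 1 mM EDTA, 100 mM NaCl, 0.1% BSA, pH 7.4, with 20 μM GDP. [35S]-GTPγS was 0.05 nM final, 1 h at 30°C. Filtration on GF/B, then β-counting. Nonspecific binding was set with 100 μM Gpp(NH)p.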

[20] = Permeability of the compound across apical side to basolateral side in human Caco2 after 60 mins; format: ADME, cell-based; settings: Caco-2, read-out: permeability; outline: as §5
[21] = Stability in human liver microsomes assessed as compound remaining at 0.1 mg/ml after 60 mins; format: ADME, Microsome; settings: read-out: Stability; outline: as §3
Mus musculus [22] = assay: Anti-inflammatory activity in C57BL6 mouse model of DSS-induced acute colitis assessed reduction in MPO activity at 10 mg/kg, ip measured on day 9 relative to control; format: functional; settings: 216 h
Outline: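 DSS-colitis C57BL6 mice were dosed ip at 10 mg/kg daily in hydroxypropyl-β-cyclodextrin, against vehicle controls. Colon was homogenised in phosphate buffer pH 6.0 with 0.5% hexadecyltrimethyl ammonium, then sonicated and freeze-thawed. Supernatant was reacted with o-dianisidine 1 mg/ml and H2O2 0.0005%, and OD read at 450 nm. Results were normalised to Bradford protein; n = 10.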

[23] = Intrinsic clearance in human liver microsomes at 0.1 mg/ml after 60 mins; format: ADME, Microsome; settings: read-out: CLH; outline: as §3

T2 sequence (P21554 whole entry): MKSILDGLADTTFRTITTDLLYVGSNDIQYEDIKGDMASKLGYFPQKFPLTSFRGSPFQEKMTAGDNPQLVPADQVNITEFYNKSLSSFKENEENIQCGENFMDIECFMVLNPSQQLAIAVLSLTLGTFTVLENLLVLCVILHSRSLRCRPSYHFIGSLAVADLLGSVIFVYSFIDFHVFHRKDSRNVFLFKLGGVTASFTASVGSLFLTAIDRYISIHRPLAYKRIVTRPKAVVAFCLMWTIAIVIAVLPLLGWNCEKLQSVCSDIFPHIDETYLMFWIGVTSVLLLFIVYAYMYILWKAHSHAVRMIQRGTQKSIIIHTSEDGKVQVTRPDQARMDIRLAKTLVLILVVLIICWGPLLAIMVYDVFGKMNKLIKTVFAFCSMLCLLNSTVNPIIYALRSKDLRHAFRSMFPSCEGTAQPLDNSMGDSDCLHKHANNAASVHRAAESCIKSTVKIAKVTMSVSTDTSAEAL
T1 sequence (P34972 whole entry): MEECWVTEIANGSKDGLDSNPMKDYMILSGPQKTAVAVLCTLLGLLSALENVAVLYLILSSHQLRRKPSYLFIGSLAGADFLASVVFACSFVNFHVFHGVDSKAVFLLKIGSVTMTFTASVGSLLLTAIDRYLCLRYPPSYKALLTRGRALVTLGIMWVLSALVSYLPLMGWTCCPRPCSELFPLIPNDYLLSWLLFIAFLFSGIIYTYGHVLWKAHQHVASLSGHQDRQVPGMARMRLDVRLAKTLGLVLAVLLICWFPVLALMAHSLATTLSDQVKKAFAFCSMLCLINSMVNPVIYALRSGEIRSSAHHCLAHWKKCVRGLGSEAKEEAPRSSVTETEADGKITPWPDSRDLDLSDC

Row | Structure (SMILES) | Ki (Cannabinoid receptor 2 [1]) | Ratio Ki (Homo sapiens) | Ki (Cannabinoid receptor 1 [2]) | inhibition (Cannabinoid receptor 2 [5]) | other results
1 | CCCC(C)(C)c1ccc2c(c1)OC(C)(C)[C@@H]1CC=C(C)C[C@@H]21 | 8 nM | > 125 | > 1000 nM |  | 
2 | CC(C)(C)NC(=O)c1nn(-c2ccc(F)cc2F)c2c1[C@H]1CC[C@@H]2C1 [TEDALINAB] |  |  |  |  | Ki (Cannabinoid receptor 1 [3]): 985 nM; Ki (Cannabinoid receptor 2 [4]): 11.8 nM
3 | CCCCCn1c(=O)sc2cc(C(=O)NC34CC5CC(CC(C5)C3)C4)ccc21 | > 1000 nM |  |  | > 60% | 
4 | CCCCCn1c(=O)sc2cc(C(=O)C3C(C)(C)C3(C)C)ccc21 | > 1000 nM |  |  | > 60% | 
5 | CCCCCn1c(=O)sc2cc(C(=O)c3ccccc3)ccc21 | > 1000 nM |  |  | > 60% | 
6 | CCCCCn1c(=O)sc2cc(C(=O)C34CC5CC(CC(C5)C3)C4)ccc21 | 13.5 nM | 46 | 627 nM | > 60% | solubility thermodynamic at 24 h [6]: 107 µM (≈ 41.2 µg/mL); Activity (Mus musculus [7]): 85.9%; Activity (HT-29): 0%; solubility thermodynamic at 24 h [8]: 183 µM (≈ 70.3 µg/mL); recovery at 4 h [9]: 100%; EC50 (Cannabinoid receptor 2 [10]): 41.9 nM; half-life [11]: 48 min; Ratio (Mus musculus [12]): 0.044; efflux ratio at 1 h [13]: 0.7; Activity (Mus musculus [14]): 1.2 a.u.; fraction unbound at 4 h [15]: 0.11; solubility thermodynamic at 24 h [16]: 1 µM (≈ 0.384 µg/mL); Activity (Mus musculus [17]): 0.4 a.u.; Papp B→A at 1 h [18]: 1.3 ×10⁻⁶ cm/s; Emax (Cannabinoid receptor 2 [19]): 157%; Papp A→B at 1 h [20]: 1.8 ×10⁻⁶ cm/s; remaining at 1 h [21]: 43%; inhibition in vivo at 10 mg/kg (Mus musculus [22]): 43%; microsomal CLint [23]: 146 µL/min/mg
7 | CC(C)n1c(=O)sc2cc(C(=O)C34CC5CC(CC(C5)C3)C4)ccc21 | 281 nM | > 4 | > 1000 nM | > 60% | 
8 | CCCCCn1c(=O)sc2cc(C(=O)C3CCCCC3)ccc21 | 49.5 nM | > 20 | > 1000 nM | > 60% | Activity (HT-29): 67%; EC50 (Cannabinoid receptor 2 [10]): 41.5 nM; Emax (Cannabinoid receptor 2 [19]): 178%
9 | CCCCCCn1c(=O)sc2cc(C(=O)C34CC5CC(CC(C5)C3)C4)ccc21 | 39 nM | 23 | 903 nM | > 60% | Activity (HT-29): 0%; EC50 (Cannabinoid receptor 2 [10]): 32.8 nM; Emax (Cannabinoid receptor 2 [19]): 169%
10 | CCCCCn1c(=O)sc2cc(/C(=N\O)C34CC5CC(CC(C5)C3)C4)ccc21 | 251 nM | > 4 | > 1000 nM | > 60% | 
11 | CCCCCn1c(=O)sc2cc(/C(=N\OC)C34CC5CC(CC(C5)C3)C4)ccc21 | 438 nM |  |  | > 60% | 
12 | CC(Cn1c(=O)sc2cc(C(=O)C34CC5CC(CC(C5)C3)C4)ccc21)N(C)C (configuration not stated) | 506 nM |  |  | > 60% | 
13 | CCCCCn1c(=O)oc2cc(C(=O)C3CCCCC3)ccc21 | > 1000 nM |  |  | > 60% | 

From ChEMBL document CHEMBL4480384, “Benzo[d]thiazol-2(3H)-ones as new potent selective CB2 agonists with anti-inflammatory properties” (Eur J Med Chem, 2019)
